Results on twelve compounds are retold here after ChEMBL document CHEMBL2176948 (J Med Chem, 2012).

The source made the active and inactive calls. The rule behind the calls is not given here.

The subject of series [1] is DLD-1. Kind of series: Cytotoxicity against human DLD1 cells after 96 hrs by MTT assay. It is filed as functional, cell-based. As to conditions: DLD-1, 96 h. The essentials:
(§1)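 Cells were grown in RPMI 1640 with 1 mM sodium pyruvate, 2 mM L-glutamine and 10% FBS. They were seeded at 1 × 10⁴ cells/mL and left overnight at 37 °C in 5% CO₂. Medium was then replaced with a broad concentration range of compound diluted from DMSO (final DMSO ≤0.1%). After 96 h exposure, growth was read by MTT.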
In general terms: Tetrazolium assays rely on reduction of a dye to a coloured formazan, in cell work by metabolically active cells.

A further series has as its system MDA-MB-231. Kind of series: Cytotoxicity against human MDA-MB-231 cells after 96 hrs by MTT assay. Conditions: MDA-MB-231, 96 h. It counts as functional, cell-based. The essentials:
as §1

The subject of series [2] is HT-29. Kind of series: Cytotoxicity against human HT-29 cells after 96 hrs by MTT assay. Conditions: HT-29, 96 h. It counts as functional, cell-based. The essentials: as §1
In series [3] the test system is A2780 (human ovarian carcinoma). Kind of series: Cytotoxicity against human A2780 cells after 96 hrs by MTT assay. Conditions: A2780, 96 h.
Series [4] concerns HT-29. In words: Induction of microtubule disruption in human HT-29 cells assessed as change […] cell morphology and cytoskeletal organization after 24 hrs by immunostaining. It counts as cell-based. The essentials: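 HT29 cells on glass coverslips were allowed to adhere for 24 h, then exposed to 5, 50 and 500 nM for 24 h. Cells were fixed in methanol at −20 °C for 30 min and stained with mouse anti-α-tubulin (1:500, 30 min, rt), then TRITC anti-mouse IgG (1:50, 30 min). Images were taken by confocal microscopy and compared with untreated cells.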

The test system of series [5] is HeLa. Kind of series: Cytotoxicity against human HeLa cells after 96 hrs by MTT assay. It is filed as functional, cell-based. The essentials:
(§2)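 Parental HeLa cells and a transfected class III β-tubulin-overexpressing variant were seeded at 1 × 10⁴ cells/mL and held overnight at 37 °C, 5% CO₂. Compounds in DMSO were diluted in complete medium over a broad range (final DMSO ≤0.1%) and exposed for 96 h. Read-out was MTT. IC50 is the mean ± standard error of at least four independent assays.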

The subject of series [6] is DLD-1. In words: Induction of ABCG2 mRNA expression in human DLD1 cells at 1/10 IC50 to IC50 after 96 hrs by RT-PCR analysis. It is filed as functional, cell-based. The essentials:
(§3)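 HT29 and DLD-1 cells were seeded at 5 × 10⁵ cells/dish, incubated overnight, then treated for 96 h. Total RNA was isolated, and ABCB1 and ABCG2 mRNA were measured by quantitative RT-PCR. Fold induction is target/PPIA signal relative to the control ratio, from three independent PCR analyses. Statistics: paired two-tailed t test with two-way ANOVA and Bonferroni correction.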

The test system of another series is A2780 ADR. In words: Effect on ABCB1 level in human A2780AD cells expressing p-gp. It counts as functional, cell-based.
For the next series, the system named is Liver. Kind of series: Metabolic stability of the compound in mouse liver homogenates at 100 uM after 2 hrs. It is filed as ADME, tissue-based. As to conditions: tissue homogenate.
Series [7] in a line: Cytotoxicity against human A2780AD cells expressing p-gp after 96 hrs by MTT assay. Conditions: A2780 ADR. It is filed as functional, cell-based. The essentials:
(§4)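 Cells were seeded at 1 × 10⁴ cells/mL in 96-well format and incubated overnight at 37 °C in 5% CO₂. Medium was replaced with serial compound dilutions from DMSO stocks in complete medium (final DMSO ≤0.1%). Chemosensitivity was read by MTT after 96 h.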

For series [8], the system named is DLD-1. Kind of series: Induction of ABCB1 mRNA expression in human DLD1 cells at 1/10 IC50 to IC50 after 96 hrs by RT-PCR analysis. It counts as functional, cell-based. The essentials: as §3
The test system of series [9] is HT-29. Kind of series: Induction of ABCB1 mRNA expression in human HT-29 cells at 1/10 IC50 to IC50 after 96 hrs by RT-PCR analysis. It is filed as functional, cell-based. The essentials: as §3
The test system of series [10] is HT-29. Kind of series: Induction of ABCG2 mRNA expression in human HT-29 cells at 1/10 IC50 to IC50 after 96 hrs by RT-PCR analysis. It counts as functional, cell-based. The essentials:
as §3

For the next series, the system named is A549. Kind of series: Cytotoxicity against human A549 cells after 96 hrs by MTT assay in presence of fumitremorgin-C. It is filed as functional, cell-based. The essentials: as §4
The subject of series [11] is HeLa. In words: Cytotoxicity against human HeLa cells expressing class 3 tubulin after 96 hrs by MTT assay. It counts as functional, cell-based. The essentials:
as §2

The subject of series [12] is HT-29. Kind of series: Cell cycle arrest in human HT-29 cells assessed as accumulation at G2/M phase at 40 nM after 24 hrs by FACS analysis. It is filed as functional. Background: Flow cytometry measures light scatter and fluorescence of single cells or particles in a stream.
Series [13] has as its system HT-29. In words: Cell cycle arrest in human HT-29 cells assessed as accumulation at G2/M phase at 40 nM after 48 hrs by FACS analysis. It is filed as functional.

For `COc1cc2c(c(OC)c1OC)-c1ccc(OC)c(=O)cc1[C@@H](NCc1cc(F)cc(F)c1)CC2`, the values for the IC50 with DLD-1 [1], in the series with MDA-MB-231 and with HT-29 [2] were 35.2 nM, 523 nM and 52 nM, respectively.

As to `COc1cc2c(c(OC)c1OC)-c1ccc(OC)c(=O)cc1[C@@H](NCc1ccc(Cl)cc1)CC2`, inhibition in the series on DLD-1 [1] was half-maximal at 32.6 nM (IC50).

For the compound `COc1cc2c(c(OC)c1OC)-c1ccc(OC)c(=O)cc1[C@@H](NCc1ccc(F)c(F)c1)CC2`, the IC50 (in general, the concentration at which inhibition is half-maximal) in series [3] was determined as 18.8 nM; with HeLa [5], 25.3 nM; with DLD-1 [1] it was 1.61 nM; in series [7] it was 17.2 nM; with MDA-MB-231 it was 16 nM; in the series on HeLa [11], 14.1 nM. The compound also showed an IC50 with HT-29 [2] of 4.3 nM. Also, the Activity result was “Dose-dependent effect” in the series with HT-29 [4], 92.5% in the series with HT-29 [12] and 91.2% in the series on HT-29 [13]. The outcome in the series on DLD-1 [6], in the series with A2780 ADR and in the series with DLD-1 [8] was inactive. The Stability entry in the series on Liver was “Stable”. Further, the result with HT-29 [9], with HT-29 [10] and in the series on A549 was Active.

In the case of `COc1cc2c(c(OC)c1OC)-c1ccc(OC)c(=O)cc1[C@@H](NCc1ccc(Br)cc1)CC2`, the 50% inhibitory concentration (IC50) in the series with DLD-1 [1] is 31.2 nM.

As for `COc1cc2c(c(OC)c1OC)-c1ccc(OC)c(=O)cc1[C@@H](NCc1cccc(F)c1F)CC2`, the 50% inhibitory concentration (IC50) is 4.67 nM in the series on DLD-1 [1], 86 nM in the series with MDA-MB-231 and 7.43 nM with HT-29 [2].

With `COc1cc2c(c(OC)c1OC)-c1ccc(OC)c(=O)cc1[C@@H](NCc1cccc(F)c1)CC2`, the half-maximal inhibitory concentration (IC50) in the series on DLD-1 [1] was 51.6 nM; in the series with MDA-MB-231 it was 89.1 nM; in the series with HT-29 [2], 63.4 nM.

Take `COc1ccc(CN[C@H]2CCc3cc(OC)c(OC)c(OC)c3-c3ccc(OC)c(=O)cc32)cc1`: the IC50 with DLD-1 [1] was found to be 15.7 nM; in the series on MDA-MB-231 it was 93 nM; with HT-29 [2], 51 nM.

`COc1cc2c(c(OC)c1OC)-c1ccc(OC)c(=O)cc1[C@@H](NCc1ccc(F)cc1)CC2` registered an IC50 with DLD-1 [1] of 11.4 nM.

On to `COc1cc2c(c(OC)c1OC)-c1ccc(OC)c(=O)cc1[C@@H](NC(C)=O)CC2` [COLCHICINE], for which the IC50 worked out at 6.7 nM in [3]; 8.2 nM in the series with HeLa [5]; 15.6 nM in the series on DLD-1 [1]; 16.8 nM in series [7]; 37 nM with MDA-MB-231; 9.7 nM in the series on HeLa [11]. The same compound came in with an IC50 in the series with HT-29 [2] of 69.2 nM. Further, the result in the series on DLD-1 [6] and in the series with DLD-1 [8] was inactive. For the same compound, the result in the series on HT-29 [9], in the series on HT-29 [10], with HT-29 [12] and in the series with HT-29 [13] was Active.

As for `CC(=O)O[C@H]1C(=O)[C@@]2(C)[C@H]([C@H](OC(=O)c3ccccc3)[C@]3(O)C[C@H](OC(=O)[C@H](O)[C@@H](NC(=O)c4ccccc4)c4ccccc4)C(C)=C1C3(C)C)[C@]1(OC(C)=O)CO[C@@H]1C[C@@H]2O` [PACLITAXEL], the values for the IC50 in [3] and in series [7] were 1.1 nM and greater than 1000 nM, respectively.

Turning to `COc1cc2c(c(OC)c1OC)-c1ccc(OC)c(=O)cc1[C@@H](NCc1ccc(I)cc1)CC2`, the IC50 in the series on DLD-1 [1] stood at 35.9 nM.

Consider `COc1cc2c(c(OC)c1OC)-c1ccc(OC)c(=O)cc1[C@@H](NCc1cc(F)c(F)c(F)c1)CC2`, for which the IC50 was 36.2 nM in the series on DLD-1 [1], 92.2 nM with MDA-MB-231 and 64.5 nM with HT-29 [2].
